Published values collected from several papers.
Each line is one published result; the experiments were not run side by side.
Cell line: MCF7
Effect on: cell growth or viability

Structure (SMILES)	test	conditions	IC50
NS(=O)(=O)c1ccc(-n2nc(C(=O)NN3C(=O)CCC3=O)cc2-c2ccccc2)cc1	fluorescence	48 h	32.5 µM
COc1ccc(N(Cc2csc(-c3ccccc3)n2)C(=O)CCCCCC(=O)NO)cc1	MTT	72 h	3.12 µM
O=C(NO)Nc1nc2c(Cl)cc(Cl)cc2c(=O)n1-c1ccc(Cl)cc1	MTT	48 h	> 200 µM
COc1ccccc1-n1cc(CNC(=O)[C@@]2(C)[C@H](O)CC[C@@]3(C)[C@H]2CC[C@]2(C)[C@@H]3C(=O)C[C@@H]3[C@@H]4[C@@H](C)[C@H](C)CC[C@]4(C)CC[C@]32C)nn1	MTT	24 h	73.4 µM
CCC(C(=O)N1C(=O)C(=Nc2ccc(Cl)cc2Br)c2ccccc21)c1ccccc1 (stereo not drawn)	MTT	48 h	34.2 µM
O=C1Nc2ccccc2/C1=N/N=C/c1cccc([N+](=O)[O-])c1	MTT	24 h	48.9 µg/mL
CN1CCc2c(c3ccccc3n2Cc2ccc(C(=O)NO)cc2)C1	CCK-8	48 h	27.4 µM
CC(C)Cc1ccc([C@H](C)C(=O)O)cc1	SRB	72 h	399 µM
CC(C)c1cccc(C(C)C)c1N=C1C(=O)N(Cc2cccc(Cl)c2)c2ccccc21	MTT	48 h	46.5 µM
NS(=O)(=O)c1ccc(-n2nc(C(=O)NN=Cc3cccnc3)cc2-c2ccccc2)cc1	fluorescence	48 h	34.1 µM
C#Cc1cccc(Nc2ncnc3cc(OCCOC)c(OCCOC)cc23)c1	LDH	48 h	1.05 µM
O=C1C(=Nc2ccccc2I)c2ccccc2N1Cc1ccc([N+](=O)[O-])cc1	MTT	48 h	11.6 µM
CCCNC(=S)N/N=C/c1cccc2cc3ccccc3nc12	MTT	48 h	48.1 µM
CN(C)c1cccc(Nc2nc(-c3ccncc3)nc3c2CNCC3)c1	MTT		46.4 µM
O=[N+]([O-])c1cc(I)c(O)c(C=NNc2ccc(C(F)(F)F)cc2)c1	MTT	24 h	8.56 µM
C/C(=N\NC(=O)/N=C(\C)c1c(O)c2ccccc2oc1=O)c1c(O)c2ccccc2oc1=O	MTT	48 h	12.6 µM
Fc1ccc2c(-c3ncc(-c4ccccc4)o3)nn(Cc3ccccc3)c2c1		48 h	71 µM
O=C(O)c1c[nH]c2ccc(Oc3ccccc3)cc2c1=O	MTT		≥ 200 µM
O=C1C(Cl)=C(n2ccnc2)C(=O)c2ccccc21	MTT	24 h	48.8 µg/mL
O=c1[nH]cc(F)c(=O)[nH]1	MTT	48 h	11.3 µM
CC(=O)c1c(O)c2ccccc2oc1=O	MTT	48 h	32.5 µM
CC(=O)O[C@@H]1[C@@H](OC(C)=O)[C@H](OC(C)=O)CO[C@H]1n1cc(Cn2c(C(=O)/C=C/c3ccc(F)cc3)nc3ccccc32)nn1	LDH	48 h	2.98 µM
COc1cccc2c1C(=O)c1c(O)c3c(c(O)c1C2=O)C[C@@](O)(C(=O)CO)C[C@@H]3O[C@H]1C[C@H](N)[C@H](O)[C@H](C)O1	MTT		5.8 µg/mL
Cc1ccc(CN2C(=O)C(=Nc3cccc(Cl)c3)c3ccccc32)cc1	MTT	48 h	2.26 µM
Nc1ccn([C@@H]2O[C@H](CO)[C@@H](O)C2(F)F)c(=O)n1	MTT	48 h	1.59 µg/mL
Clc1ccc(Cn2nc(-c3ncc(-c4ccccc4)s3)c3ccccc32)c(Cl)c1		48 h	65.2 µM
C[C@H]1[C@H](C)CC[C@]2(C(=O)O)CC[C@]3(C)C(=CC[C@@H]4[C@@]5(C)CC[C@H](O)C(C)(C)[C@@H]5CC[C@]43C)[C@H]12	MTT	24 h	27.3 µM

Structure (SMILES)	test	conditions	IC50
Cc1cccc(N=C2C(=O)N(Cc3ccc(Br)cc3)c3ccccc32)c1	MTT	48 h	9.69 µM
CCOC(=O)c1c(C)nc2ccc(-c3ccc(F)cc3F)cc2c1O	MTT	48 h	27 µM
O=c1c2cc(Cl)cc(Cl)c2nc(NNc2cccc(Cl)c2)n1-c1ccccc1	MTT	48 h	> 200 µM
O=C1CS/C(=N\c2cc(C(F)(F)F)ccc2-c2nnc(N3C(=O)CS/C3=N\c3cc(O)cc(Br)c3)s2)N1c1cc(O)cc(Br)c1	MTT		73.5 µM
CC(=NNC(=O)c1cc(-c2ccccc2)n(-c2ccc(S(N)(=O)=O)cc2)n1)c1ccc(Br)cc1	fluorescence	48 h	35.4 µM
C[C@H]1[C@H](C)CC[C@]2(C)CC[C@]3(C)C(=CC(=O)[C@@H]4[C@@]5(C)CC[C@@H](O)[C@](C)(C(=O)NCc6cn(-c7ccc(F)cc7)nn6)[C@@H]5CC[C@]43C)[C@H]12	MTT	24 h	76.4 µM
Cc1ccc(NNc2nc3c(Cl)cc(Cl)cc3c(=O)n2-c2ccccc2)cc1	MTT	48 h	> 200 µM
FC(F)(F)c1ccc(-c2noc(-c3nn(Cc4ccc(Cl)cc4Cl)c4ccccc34)n2)cc1		48 h	166 µM
O=C(/C=C/c1ccc(F)cc1)c1nc2ccccc2n1Cc1cn([C@@H]2O[C@H](CO)[C@H](O)[C@H](O)[C@H]2O)nn1	LDH	48 h	1.99 µM
O=C1CS/C(=N\c2ccccc2Cl)N1c1nnc(-c2ccc(C(F)(F)F)cc2/N=C2\SCC(=O)N2c2ccccc2Cl)s1	MTT		47.1 µM
O=[N+]([O-])c1cc(Br)c(O)c(C=NNc2ccccc2)c1	MTT	24 h	6.4 µM
CN1CCC(NC2CCc3[nH]c4c(C(N)=O)ccc(-c5ccccc5Cl)c4c3C2)CC1 (stereo not drawn)			0.0164 µM
NNc1nc2c(Cl)cc(Cl)cc2c(=O)n1-c1ccc(Cl)cc1	MTT	48 h	> 200 µM
O=C1CS/C(=N\c2cc(C(F)(F)F)ccc2-c2nnc(N3C(=O)CS/C3=N\c3ccc(Cl)cc3)s2)N1c1ccc(Cl)cc1	MTT		52.5 µM
COc1cccc2c1C(=O)c1c(O)c3c(c(O)c1C2=O)C[C@@](O)(C(=O)CO)C[C@@H]3O[C@H]1C[C@H](N)[C@H](O)[C@H](C)O1	MTT	48 h	0.5 µM
O=C1C(=Nc2ccccc2Br)c2ccccc2N1Cc1ccccc1	MTT	48 h	2.16 µM
O=C1CS/C(=N\c2cc(C(F)(F)F)ccc2-c2nnc(N3C(=O)CS/C3=N\c3ccc(-c4ccccc4)cc3)s2)N1c1ccc(-c2ccccc2)cc1	MTT		90.1 µM
COc1cc(N=C2C(=O)N(Cc3ccccc3)c3ccccc32)cc(OC)c1	MTT	48 h	0.56 µM
C[C@H]1[C@H](C)CC[C@]2(C)CC[C@]3(C)C(=CC(=O)[C@@H]4[C@@]5(C)CC[C@@H](O)[C@](C)(C(=O)NCc6cn(-c7ccccc7C(F)(F)F)nn6)[C@@H]5CC[C@]43C)[C@H]12	MTT	24 h	83.4 µM
O=C(NCc1ccc(OC(F)(F)F)cc1)c1cn(Cc2ccc(F)cc2)c2ccc(Oc3ccccc3)cc2c1=O	MTT	48 h	79.6 µM
O=[N+]([O-])c1cc(I)c(O)c(C=NNc2ccccc2)c1	MTT	24 h	7.76 µM
Clc1ccc(Cn2nc(-c3nc(-c4ccccc4)no3)c3ccccc32)c(Cl)c1		48 h	66.5 µM
CCOC(=O)c1c(C)nc2ccc(-c3ccc(F)c(F)c3)cc2c1O	MTT	48 h	12 µM
COc1cc(N=C2C(=O)Nc3ccccc32)cc(OC)c1	MTT	48 h	16.2 µM
C/C(=N\N=C(/C)c1c(O)c2ccccc2oc1=O)c1c(O)c2ccccc2oc1=O	MTT	48 h	33.6 µM
CC(=O)O[C@@]12CO[C@@H]1C[C@H](O)[C@@]1(C)C(=O)[C@H](O)C3=C(C)[C@@H](OC(=O)[C@H](O)[C@@H](NC(=O)OC(C)(C)C)c4ccccc4)C[C@@](O)([C@@H](OC(=O)c4ccccc4)[C@H]21)C3(C)C	MTT	48 h	92.5 µM
O=C(C=Cc1ccc(OCCCOc2ccc(C=CC(=O)c3cccs3)cc2)cc1)c1cccs1	MTT	48 h	30.1 µM
